Measurements collected from several papers.
Lines come from different studies, so protocols differ.
Cell line: MCF7
Effect on: cell growth or viability

Structure (SMILES) | assay | setting | quantity | value
C[C@H](N)C(=O)Nc1ccccc1/N=c1\cc(-c2ccc3c(c2)OCCO3)oc2cc(F)ccc12 | CCK-8 | 1 µM | inhibition | 3.33%
O=C(Nc1ccc(Cl)cc1)Nc1cccc(-c2cn(Cc3cccc(Cl)c3)nn2)c1 | CCK-8 | 50 µM, 48 h | viability | 92.3%
O=C(Nc1ccccc1/N=c1\cc(-c2ccc3c(c2)OCCO3)oc2cc(F)ccc12)N1CCOCC1 | CCK-8 | 1 µM | inhibition | 16.7%
CN(C)CCNC(=O)c1ccc(-c2nc3ccc4[nH]ncc4c3c3c2CCCCC3)c(F)c1 |  | 72 h | GI50 | 3.31 µM
COc1ccc(NC(=O)Nc2cccc(-c3cn(Cc4ccc(Br)cc4)nn3)c2)cc1 | CCK-8 | 50 µM, 72 h | viability | 98.4%
COc1ccc2/c(=N/c3ccccc3NC(=O)[C@@H](N)C(C)(C)C)cc(-c3ccc4c(c3)OCCO4)oc2c1 | CCK-8 | 1 µM | inhibition | 8.1%
COc1ccc(NC(=O)NCc2cn(Cc3ccccc3C)nn2)cc1 | CCK-8 | 50 µM, 48 h | viability | 96.3%
NCCC(=O)Nc1ccc(/N=c2\cc(-c3ccc4c(c3)OCO4)oc3ccccc23)cc1 | CCK-8 | 1 µM | inhibition | 6.42%
O=C(Nc1ccc(Cl)cc1)Nc1cccc(-c2cn(Cc3ccc(Cl)cc3)nn2)c1 | CCK-8 | 50 µM, 48 h | viability | 104%
NCC(=O)Nc1ccccc1/N=c1\cc(-c2ccc3c(c2)OCO3)oc2ccccc12 | CCK-8 | 1 µM | inhibition | 10.9%
O=C(NCc1cn(Cc2ccc(Br)cc2)nn1)Nc1ccccc1Br | CCK-8 | 50 µM, 72 h | viability | 80.2%
Cc1nc(NC(=O)N2CCC[C@H]2C(N)=O)sc1-c1ccnc(C(C)(C)C(F)(F)F)c1 | ATP luminescence | 5 days | EC50 | 0.917 µM
O=C(NCc1cn(Cc2ccc(Br)cc2)nn1)Nc1ccc(Cl)cc1 | CCK-8 | 50 µM, 72 h | viability | 91.2%
COc1ccc(NC(=O)Nc2ccc(-c3cn(Cc4ccc(C)cc4)nn3)cc2)cc1 | CCK-8 | 50 µM, 72 h | viability | 87.4%
O=C(Nc1ccccc1/N=c1\cc(-c2ccc3c(c2)OCO3)oc2ccccc12)N1CCNCC1 | CCK-8 | 1 µM | inhibition | 13.5%
COc1ccc(NC(=O)Nc2cccc(-c3cn(Cc4ccccc4C)nn3)c2)cc1 | CCK-8 | 50 µM, 48 h | viability | 94.8%
O=C(Nc1cccc(-c2cn(Cc3ccc(Br)cc3)nn2)c1)Nc1ccccc1Br | CCK-8 | 50 µM, 72 h | viability | 76.8%
COc1ccc(C=NNC(=O)c2nc3ccccc3s2)cc1OS(C)(=O)=O | MTT | 100 µM, 48 h | cell death | 32.3%
Cc1ccccc1Cn1cc(-c2cccc(NC(=O)Nc3ccc(F)cc3)c2)nn1 | CCK-8 | 50 µM, 48 h | viability | 100%
O=C(NCc1cn(Cc2ccc(Cl)cc2)nn1)Nc1ccccc1Br | CCK-8 | 50 µM, 48 h | viability | 84.4%
CN(C)CCNC(=O)c1ccc(-c2nc3ccc4[nH]ncc4c3c3c2CCCC3)cc1 |  | 72 h | GI50 | 3.34 µM
COc1ccc2/c(=N/c3ccccc3NC(=O)[C@H](C)N)cc(-c3ccc4c(c3)OCCO4)oc2c1 | CCK-8 | 1 µM | inhibition | 8.55%
COc1ccc(NC(=O)Nc2cccc(-c3cn(Cc4cccc(Cl)c4)nn3)c2)cc1 | CCK-8 | 50 µM, 72 h | viability | 101%
